# Test results reported in ChEMBL document CHEMBL4622889, “Antineurodegenerative Labdane Diterpenoid Glycosides from the Twigs of Pinus koraiensis” (J Nat Prod, 2020).
# What was measured:
# [1] = Cytotoxicity against mouse BV2 cells assessed as cell viability at 20 uM by MTT assay relative to control; format: cell-based, BV-2; details: read-out: Activity
# How it was run: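 BV2 cells treated with 20 μM of each compound; viability determined by MTT and expressed as percent. Means ± SD of three independent experiments.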
# [2] = Cytotoxicity against rat C6 cells assessed as cell viability at 20 uM by MTT assay relative to control; format: cell-based; details: read-out: Activity
# How it was run: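 C6 cells exposed to 20 μM of each compound; viability read by MTT and expressed as percent. Means ± SD of three independent experiments.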
# BV-2 = test: Antineuroinflammatory activity against mouse BV2 cells assessed as inhibition of LPS-induced NO production incubated for 24 hrs by Griess assay; format: functional, cell-based; details: BV-2, 24 h
# How it was run: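 BV2 microglia activated with LPS; NO production measured across compound concentrations, IC50 taken as the concentration (μM) giving 50% inhibition of NO production. Means ± SD of three independent experiments.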
# C6 = test: Neuroprotective activity in rat C6 cells assessed as NGF secretion at 20 uM incubated for 24 hrs by ELISA relative to control; format: functional
# How it was run: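 Compounds applied to C6 glioma cells at 20 μM for 24 h; NGF released into the conditioned medium quantified by ELISA and given as percent of untreated control (100%). 6-Shogaol served as positive control. Means ± SD of three independent experiments.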
SMILES,IC50 (BV-2),viability at 20 µM [1],viability at 20 µM [2],Activity (C6)
C[C@]12CCC[C@](C)(C(=O)O[C@@H]3O[C@H](CO)[C@@H](O)[C@H](O)[C@H]3O)[C@@H]1CC=C(CO)[C@@H]2CCC1=CCOC1=O,93.2 µM,87.7%,102%,119.4%
C=C1CC[C@@H]2[C@](C)(CCC[C@]2(C)C(=O)O[C@@H]2O[C@H](CO)[C@@H](O)[C@H](O)[C@H]2O)[C@H]1CCC1=CCOC1=O,65.8 µM,92.1%,101%,142.4%
C=C1CC[C@@H]2[C@](C)(CC[C@H](O)[C@]2(C)C(=O)O[C@@H]2O[C@H](CO)[C@@H](O)[C@H](O)[C@H]2O)[C@H]1CCC1=CCOC1=O,68.8 µM,91.3%,98.3%,134.7%
C=C1CC[C@@H]2[C@](C)(CCC[C@]2(C)C(=O)O[C@@H]2O[C@H](CO)[C@@H](O)[C@H](O)[C@H]2O)[C@H]1CC/C(=C/CO)CO,152 µM,133%,86.5%,105.4%
C[C@]12CCC[C@](C)(C(=O)O[C@@H]3O[C@H](CO)[C@@H](O)[C@H](O)[C@H]3O)[C@@H]1CC[C@@](C)(O)[C@@H]2CCC1=CCOC1=O,402 µM,70.4%,111%,84.5%
C=C1CC[C@@H]2[C@](C)(CCC[C@]2(C)C(=O)O[C@@H]2O[C@H](CO)[C@@H](O)[C@H](O)[C@H]2O)[C@H]1CC/C(=C\CO)CO,65.4 µM,135%,104%,162.3%

# Stronger by IC50 (BV-2), values ahead:
IC50 (BV-2),SMILES,viability at 20 µM [1],viability at 20 µM [2],Activity (C6)
54.1 µM,C=C1CC[C@@H]2[C@](C)(CCC[C@]2(C)C(=O)O[C@@H]2O[C@H](CO)[C@@H](O)[C@H](O)[C@H]2O)[C@H]1CCC1=CC(=O)OC1,107%,105%,162.7%
51.6 µM,C=C1CC[C@@H]2[C@](C)(CCC[C@]2(O)C(=O)O[C@@H]2O[C@H](CO)[C@@H](O)[C@H](O)[C@H]2O)[C@H]1CCC1=CCOC1=O,80.7%,76%,98.6%
49.2 µM,C[C@]12CCC[C@](C)(C(=O)O[C@@H]3O[C@H](CO)[C@@H](O)[C@H](O)[C@H]3O)[C@@H]1CC[C@](C)(O)[C@@H]2CCC1=CCOC1=O,89.6%,94.2%,106.1%
35.7 µM,C=C1C[C@H](O)[C@@H]2[C@](C)(CCC[C@]2(C)C(=O)O[C@@H]2O[C@H](CO)[C@@H](O)[C@H](O)[C@H]2O)[C@H]1CCC1=CCOC1=O,99.7%,101%,128.7%
28.8 µM,CNC(=N)NCCC[C@H](N)C(=O)O [TILARGININE],99.2%,,
24.1 µM,C=C1CC[C@@H]2[C@](C)(CC[C@@H](O)[C@]2(C)C(=O)O[C@@H]2O[C@H](CO)[C@@H](O)[C@H](O)[C@H]2O)[C@H]1CCC1=CCOC1=O,77.5%,92.8%,106.6%
